Measurements as given in ChEMBL document CHEMBL2146403, “Synthesis and Antitumor Activity of Ellagic Acid Peracetate” (ACS Med Chem Lett, 2012).
Activity calls are given as the source filed them. The calls are words filed in the database; no cut-off is given here.

Key:
[1] = system: B16; assay: Antitumor activity against mouse B16 cells xenografted in C57BL/6 mouse assessed as tumor growth inhibition at 0.5 mg/kg, po administered for 1 week prior to tumor injection followed by treatment for additional 2 weeks relative to vehicle-treated control; type: functional
How it was run: (§1)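 Subcutaneous B16 melanoma in C57BL/6 immunocompetent mice aged 8–12 weeks. Test agent or vehicle was given daily in drinking water at 0.5 mg/kg for one week. B16 cells were then inoculated and dosing continued for 2 more weeks. At sacrifice, tumors were excised and weighed against the vehicle group, and kidneys, livers and spleens were inspected.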

[2] = system: Mus musculus; assay: Toxicity in C57BL/6 mouse xenografted with B16 cells assessed as adverse effects at 0.5 mg/kg, po administered for 1 week prior to tumor injection followed by treatment for additional 2 weeks relative to vehicle-treated control; type: organism-based; set-up: dose 0.5 mg/kg, route oral; settings: in vivo; how it was run: as §1
[3] = system: Mus musculus; assay: Immunoenhancing activity in C57BL/6 mouse assessed as increase in total immune cells in bone marrow at 0.5 mg/kg, po administered for 1 week by trypan blue exclusion method relative to vehicle-treated control; type: functional
How it was run: (§2)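 Tumor-free normal mice were dosed for 1 week with test agent or vehicle. WBCs in peripheral blood and immune cells enriched from bone marrow and liver were counted by Trypan Blue exclusion and compared with the vehicle group. Columns are group means, bars SE, significance p ≤ 0.05.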

[4] = system: Mus musculus; assay: Immunoenhancing activity in C57BL/6 mouse assessed as increase in total immune cells in liver at 0.5 mg/kg, po administered for 1 week by trypan blue exclusion method relative to vehicle-treated control; type: functional; how it was run: as §2
[5] = system: Mus musculus; assay: Immunoenhancing activity in C57BL/6 mouse assessed as increase in immune subset cells in bone marrow at 0.5 mg/kg, po administered for 1 week by flow cytometric analysis relative to vehicle-treated control; type: functional, organism-based; set-up: dose 0.5 mg/kg
[6] = system: Mus musculus; assay: Immunoenhancing activity in C57BL/6 mouse assessed as increase in immune subset cells in liver at 0.5 mg/kg, po administered for 1 week by flow cytometric analysis relative to vehicle-treated control; type: functional, organism-based; set-up: dose 0.5 mg/kg
[7] = system: Mus musculus; assay: Immunomodulatory activity in C57BL/6 mouse NK cells expressing NK1.1 and CD3 assessed as cell surface CD107a expression level at 0.5 mg/kg, po administered for 1 week by YAC1 co culture-based immunostaining analysis (reference value: 41.5%); type: functional
[8] = system: Mus musculus; assay: Immunomodulatory activity in C57BL/6 mouse CD3-deficient NK cells expressing NK1.1 assessed as […]- and IL-18 induced IFNgamma level at 0.5 mg/kg, po administered for 1 week by flow cytometric analysis (reference value: 76.7%); type: functional
[9] = system: Mus musculus; assay: Toxicity in C57BL/6 mouse assessed as change in body weight at 0.5 mg/kg, po administered for 3 weeks relative to vehicle-treated control; type: organism-based; set-up: dose 0.5 mg/kg, route oral; settings: in vivo, 504 h
How it was run: (§3)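 Oral acute toxicity in normal mice dosed daily with test agent or vehicle for 3 weeks. Body, spleen and liver were inspected and weighed. Values are group means with n ≥ 4 and SE bars.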

[10] = system: Mus musculus; assay: Toxicity in C57BL/6 mouse assessed as change in liver weight at 0.5 mg/kg, po administered for 3 weeks relative to vehicle-treated control; type: organism-based; set-up: dose 0.5 mg/kg, route oral; settings: in vivo, 504 h; how it was run: as §3
[11] = system: Mus musculus; assay: Toxicity in C57BL/6 mouse assessed as change in spleen weight at 0.5 mg/kg, po administered for 3 weeks relative to vehicle-treated control; type: organism-based; set-up: dose 0.5 mg/kg, route oral; settings: in vivo, 504 h; how it was run: as §3
[12] = system: B16; assay: Growth inhibition of mouse B16 cells at 10 uM after 24 to 96 hrs by trypan blue exclusion assay; type: functional, cell-based
[13] = system: B16; assay: Induction of apoptosis in mouse B16 cells assessed as early apoptotic cells at 10 uM after 72 hrs by AnnexinV/PI staining-based flow cytometric analysis (reference value: 2.28%); type: functional
[14] = system: B16; assay: Induction of apoptosis in mouse B16 cells assessed as late apoptotic cells at 10 uM after 72 hrs by AnnexinV/PI staining-based flow cytometric analysis (reference value: 2.48%); type: functional
[15] = system: B16; assay: Induction of apoptosis in mouse B16 cells assessed as necrotic cells at 10 uM after 72 hrs by AnnexinV/PI staining-based flow cytometric analysis (reference value: 5.26%); type: functional
[16] = system: B16; assay: Induction of apoptosis in mouse B16 cells assessed as viable cells at 10 uM after 72 hrs by AnnexinV/PI staining-based flow cytometric analysis (reference value: 90%); type: functional; settings: B16, 72 h, read-out: Activity
[17] = system: B16; assay: Induction of apoptosis in mouse B16 cells assessed as decrease in Bcl2 expression at 10 uM after 72 hrs by Western blot analysis; type: functional, cell-based
[18] = system: Mus musculus; assay: Immunoenhancing activity in C57BL/6 mouse assessed as increase in peripheral blood WBC level at 0.5 mg/kg, po administered for 1 week by trypan blue exclusion method relative to vehicle-treated control; type: functional; how it was run: as §2

SMILES | growth inhibition (GI) [1] | Activity [2] | Activity [3] | Activity [4] | Activity [5] | Activity [6] | Activity [7] | Activity [8] | Activity [9] | Activity [10] | Activity [11] | growth inhibition (GI) [12] | Activity [13] | Activity [14] | Activity [15] | viability at 10 µM [16] | Activity [17] | inhibition in vivo at 0.5 mg/kg ([1]; read-out: GI) | Activity [18]
O=c1oc2c(O)c(O)cc3c(=O)oc4c(O)c(O)cc1c4c23 [ELLAGIC ACID] | inactive | Non-toxic | inactive | inactive | inactive | inactive | 37.2% | 74.9% | Non-toxic | Non-toxic | Non-toxic | Active | 4.33% | 6.84% | 4.95% | 83.9% | Active |  | 
CC(=O)Oc1cc2c(=O)oc3c(OC(C)=O)c(OC(C)=O)cc4c(=O)oc(c1OC(C)=O)c2c34 [ELLAGIC ACID TETRAACETATE] |  | Non-toxic | 50% | 200% | inactive | inactive | 40.4% | 78.2% | Non-toxic | Non-toxic | Non-toxic | Active | 6.99% | 9.78% | 11.8% | 71.4% | Active | 70% | 70%
